Results on 23 compounds are retold here after ChEMBL document CHEMBL1126837, “Inhibitors of acyl-CoA:cholesterol acyltransferase. 5. Identification and structure-activity relationships of novel beta-ketoamides as hypocholesterolemic agents” (J Med Chem, 1993).

One experiment has as its target O-acyltransferase (Oryctolagus cuniculus, UniProt G1SFD9). Nature of the experiment: In vitro inhibition of Acyl coenzyme A:cholesterol acyltransferase in intestinal microsomes isolated from cholesterol-fed rabbits. In kind it is functional, Intestine. In a few lines: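 Intestinal microsomes from cholesterol-fed rabbits were incubated with the compound and [1-14C]oleoyl-CoA as substrate. IC50 is the micromolar concentration giving 50% inhibition of enzyme activity. Each determination was done in triplicate.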

Experiment [1] relates to Rattus norvegicus. Nature of the experiment: Tested for percentage change in total cholesterol in cholic acid (0.5%)-cholesterol (1.5%) -peanut oil (5.5%)-fed rats at 30 mg/kg. In kind it is functional. In a few lines: (§1)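 Male Sprague-Dawley rats (200-225 g) got a single oral gavage at 4 p.m. The compound was suspended in 1.5% carboxymethylcellulose/0.2% Tween-20 in water; controls got vehicle. Rats then fed ad libitum overnight on chow with 5.5% peanut oil, 1.5% cholesterol and 0.5% cholic acid. Blood was taken by cardiac puncture under ether at 8 a.m. Serum total cholesterol is given as % change versus vehicle controls (unpaired two-tailed t-test, p<0.05).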

Experiment [2] has as its system Rattus norvegicus. In words: Tested for percentage change in total cholesterol in cholic acid (0.5%)-cholesterol (1.5%) -peanut oil (5.5%)-fed rats at 3 mg/kg. The format is functional. In a few lines:
as §1

Chain of O-acyltransferase (G1SFD9 1-524): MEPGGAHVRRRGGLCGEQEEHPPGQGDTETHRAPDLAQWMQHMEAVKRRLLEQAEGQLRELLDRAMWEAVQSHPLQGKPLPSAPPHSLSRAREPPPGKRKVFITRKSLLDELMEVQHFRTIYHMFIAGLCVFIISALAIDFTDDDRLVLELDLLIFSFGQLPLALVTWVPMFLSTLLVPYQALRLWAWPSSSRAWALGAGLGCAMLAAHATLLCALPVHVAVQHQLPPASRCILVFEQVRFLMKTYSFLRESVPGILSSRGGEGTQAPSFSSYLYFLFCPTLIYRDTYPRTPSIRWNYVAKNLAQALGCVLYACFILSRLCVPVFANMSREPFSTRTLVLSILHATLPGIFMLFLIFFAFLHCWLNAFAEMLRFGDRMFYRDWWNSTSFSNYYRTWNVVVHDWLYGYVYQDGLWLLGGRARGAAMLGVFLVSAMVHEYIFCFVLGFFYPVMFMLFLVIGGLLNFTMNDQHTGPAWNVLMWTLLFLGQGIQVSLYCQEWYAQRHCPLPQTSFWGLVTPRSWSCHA

In the case of `CCCCCCCCCCC(=O)CC(=O)Nc1c(C(C)C)cccc1C(C)C`, the IC50 (in general, the point on the concentration scale where inhibition reaches its midpoint) against O-acyltransferase turned out to be 60 nM. For the same compound, the Change in the experiment with Rattus norvegicus [1] is given as -30%.
The matching figures for `CCCCCCCC1CCC(C(=O)Nc2c(C(C)C)cccc2C(C)C)C(=O)O1` (stereo unspecified): 340 nM and -11%.
Turning to `CCCCCCCCCCCC(=O)C(C)(C)C(=O)Nc1c(OC)cc(OC)cc1OC`, the Change in the experiment on Rattus norvegicus [2] was 0%; in the experiment with Rattus norvegicus [1], -44%. The compound also came in with an IC50 at O-acyltransferase of 370 nM.
The matching figures for `CC(C)c1cccc(C(C)C)c1NC(=O)CC(=O)CCCCCCCCCCO`: -2%, -29% and 230 nM.
On the same counts, the results for `CC(C)c1cccc(C(C)C)c1NC(=O)CC(=O)C(c1ccccc1)c1ccccc1` are -21%, -65% and 35 nM.
On the same counts, the results for `CCCCCCCCCCCCCC(=O)CC(=O)Nc1c(C(C)C)cccc1C(C)C` are -38%, -66% and 6 nM.
Take `CCCCCCCCCCCCC(=O)CC(=O)Nc1c(C(C)C)cccc1C(C)C`: the figures for the Change in the experiment on Rattus norvegicus [2] and in the experiment with Rattus norvegicus [1] were -31% and -56%, respectively. Moreover, 11 nM corresponded to half-maximal inhibition against O-acyltransferase (IC50).
Take `CC(C)c1cccc(C(C)C)c1NC(=O)CC(=O)C1(c2ccccc2)CCCC1`: on O-acyltransferase, the IC50 is 11 nM. Besides, in the experiment on Rattus norvegicus [1], the Change is -37%.
With `CC(C)c1cccc(C(C)C)c1NC(=O)CC(=O)c1ccccc1`, the Change with Rattus norvegicus [2] was 0%; in the experiment on Rattus norvegicus [1], -4%. Moreover, the IC50 at O-acyltransferase is 810 nM.
On the same counts, the results for `CC(C)c1cccc(C(C)C)c1NC(=O)C/C(CC(c1ccccc1)c1ccccc1)=N\O` are 0%, -1% and 210 nM.
On the same counts, the results for `CCCCCCCCCC(=O)CC(=O)Nc1c(C(C)C)cccc1C(C)C` are -5%, -54% and 97 nM.
On the same counts, the results for `CCCCCCCCCCCC(=O)C(C)(C)C(=O)N(C)c1c(C(C)C)cccc1C(C)C` are 0%, -60% and 1000 nM.
For the compound `CC(C)c1cccc(C(C)C)c1NC(=O)CC(=O)CC(c1ccccc1)c1ccccc1`, the values for the Change in the experiment on Rattus norvegicus [2] and in the experiment on Rattus norvegicus [1] were -23% and -43%, respectively. This compound had an IC50 against O-acyltransferase of 44 nM.
On to `CCCCCCCCCCCC(=O)CC(=O)Nc1c(C(C)C)cccc1C(C)C`, for which the Change was -25% in the experiment on Rattus norvegicus [2] and -43% in the experiment on Rattus norvegicus [1]. At O-acyltransferase, this compound showed an IC50 of 69 nM.
Consider `CCCCCCCCCCCC(=O)C(C)(C)C(=O)N(C)c1c(OC)cc(OC)cc1OC`, for which the Change in the experiment with Rattus norvegicus [1] is recorded as -40%.
On the same count and under the same terms, as for `CCCCCCCC1CC(C(=O)Nc2c(C(C)C)cccc2C(C)C)C(=O)O1` (stereo unspecified), the figure is -26%.
Turning to `CC(C)c1cccc(C(C)C)c1NC(=O)CC(O)CC(c1ccccc1)c1ccccc1` (stereo unspecified), on O-acyltransferase, it took 3500 nM to reach half-maximal inhibition (IC50). Moreover, the Change in the experiment on Rattus norvegicus [1] was -10%.
As for `CCCCCCCCCCCCC1CCCC(C(=O)Nc2c(C(C)C)cccc2C(C)C)C(=O)N1` (stereo unspecified), 22 nM corresponded to half-maximal inhibition against O-acyltransferase (IC50). Also, the Change in the experiment on Rattus norvegicus [1] is recorded as -47%.
Take `CCCCCCCCCCCCCCC(=O)CC(=O)Nc1c(C(C)C)cccc1C(C)C`: the Change in the experiment on Rattus norvegicus [2] was -34%; with Rattus norvegicus [1], -57%. The compound also showed an IC50 at O-acyltransferase of 24 nM.
On the same counts, the results for `CC(C)c1cccc(C(C)C)c1NC(=O)CC(=O)CCCCCCCCCCOC1CCCCO1` (stereo unspecified) are -17%, -67% and 57 nM.
The compound `CCCCCCCCCCCC(=O)CC(=O)Nc1c(OC)cc(OC)cc1OC` gave an IC50 on O-acyltransferase of 150 nM. For the same compound, in the experiment with Rattus norvegicus [1], the Change is reported as -31%.
Turning to `CCCCCCC1CCC(C(=O)Nc2c(C(C)C)cccc2C(C)C)C(=O)O1` (stereo unspecified), in the experiment on Rattus norvegicus [1], the Change is given as -43%.
Turning to `CCCCCCCCCCCCC1CC(C(=O)Nc2c(C(C)C)cccc2C(C)C)C(=O)N1` (stereo unspecified), at O-acyltransferase, the IC50 is 53 nM. Besides, in the experiment with Rattus norvegicus [1], the Change is given as -20%.
